From ChEMBL document CHEMBL2424551, “Synthesis, in vitro evaluation and molecular modelling of naphthalimide analogue as anticancer agents” (2013)
Calls of active or inactive are those of the source. The calls are words filed in the database; no cut-off is given here.

What was measured:
Format in all cases: functional
PC-3 = experiment: Growth inhibition of human PC3 cells at 10 uM after 48 hrs by SRB assay; conditions: PC-3, 48 h, read-out: GI
How it was run: (§1)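 Cells grown in RPMI 1640 with 5% FBS and 2 mM L-glutamine, plated at 5000–40,000 cells/well by doubling time and preincubated 24 h (37 °C, 5% CO2); a time-zero plate is TCA-fixed. Single dose added, then 48 h incubation. Fixed with cold TCA, stained with 0.4% SRB, dye solubilized in 10 mM Tris base, absorbance at 515 nm; percent growth vs time-zero and untreated control.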

BT-549 = experiment: Growth inhibition of human BT549 cells at 10 uM after 48 hrs by SRB assay; conditions: BT-549, 48 h, read-out: GI; how it was run: as §1
T47D = experiment: Growth inhibition of human T47D cells at 10 uM after 48 hrs by SRB assay; conditions: read-out: GI
How it was run: (§2)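 NCI 60-cell-line screen with a single 10 µM dose. Cells are grown in RPMI 1640 with 5% FBS and 2 mM L-glutamine, plated at 5000–40,000 cells/well according to doubling time, and preincubated 24 h at 37 °C, 5% CO2; time-zero plates are TCA-fixed at that point. Drug exposure is 48 h. Adherent cells are fixed with cold TCA, stained with 0.4% SRB in 1% acetic acid and read at 515 nm. Percent growth is calculated relative to time-zero and untreated controls and reported as GI%.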

[1] = Growth inhibition of human HCC2998 cells at 10 uM after 48 hrs by SRB assay; conditions: HCC 2998, 48 h, read-out: GI; how it was run: as §1
HCT-116 = experiment: Growth inhibition of human HCT116 cells at 10 uM after 48 hrs by SRB assay; conditions: HCT-116, 48 h, read-out: GI; how it was run: as §1
OVCAR-5 = experiment: Growth inhibition of human OVCAR5 cells at 10 uM after 48 hrs by SRB assay; conditions: OVCAR-5, 48 h, read-out: GI; how it was run: as §1
HOP-62 = experiment: Growth inhibition of human HOP62 cells at 10 uM after 48 hrs by SRB assay; conditions: HOP-62, 48 h, read-out: GI; how it was run: as §1
CCRF-CEM = experiment: Growth inhibition of human CCRF-CEM cells at 10 uM after 48 hrs by SRB assay; conditions: read-out: GI; how it was run: as §1
SW-620 = experiment: Growth inhibition of human SW620 cells at 10 uM after 48 hrs by SRB assay; conditions: SW-620, 48 h, read-out: GI; how it was run: as §2
A549 = experiment: Growth inhibition of human A549 cells at 10 uM after 48 hrs by SRB assay; conditions: A549, 48 h, read-out: GI; how it was run: as §1
OVCAR-4 = experiment: Growth inhibition of human OVCAR4 cells at 10 uM after 48 hrs by SRB assay; conditions: OVCAR-4, 48 h, read-out: GI; how it was run: as §1
Hs-578T = experiment: Growth inhibition of human Hs578T cells at 10 uM after 48 hrs by SRB assay; conditions: read-out: GI; how it was run: as §1
SNB-19 = experiment: Growth inhibition of human SNB19 cells at 10 uM after 48 hrs by SRB assay; conditions: SNB-19, 48 h, read-out: GI; how it was run: as §2
RXF 393 = experiment: Growth inhibition of human RXF393 cells at 10 uM after 48 hrs by SRB assay; conditions: RXF 393, 48 h, read-out: GI; how it was run: as §1
KM12 = experiment: Growth inhibition of human KM12 cells at 10 uM after 48 hrs by SRB assay; conditions: KM12, 48 h, read-out: GI; how it was run: as §1
RPMI-8226 = experiment: Growth inhibition of human RPMI8226 cells at 10 uM after 48 hrs by SRB assay; conditions: RPMI-8226, 48 h, read-out: GI; how it was run: as §1
MDA-MB-468 = experiment: Growth inhibition of human MDA-MB-468 cells at 10 uM after 48 hrs by SRB assay; how it was run: as §1
SNB-75 = experiment: Growth inhibition of human SNB75 cells at 10 uM after 48 hrs by SRB assay; conditions: SNB-75, 48 h, read-out: GI; how it was run: as §2
HCT-15 = experiment: Growth inhibition of human HCT15 cells at 10 uM after 48 hrs by SRB assay; conditions: HCT-15, 48 h, read-out: GI; how it was run: as §1
OVCAR-3 = experiment: Growth inhibition of human OVCAR3 cells at 10 uM after 48 hrs by SRB assay; conditions: OVCAR-3, 48 h, read-out: GI; how it was run: as §1
A498 = experiment: Growth inhibition of human A498 cells at 10 uM after 48 hrs by SRB assay; conditions: A498, 48 h, read-out: GI; how it was run: as §1
NCI-H322M = experiment: Growth inhibition of human NCI-H322M cells at 10 uM after 48 hrs by SRB assay; conditions: read-out: GI; how it was run: as §1
NCI-H226 = experiment: Growth inhibition of human NCI-H226 cells at 10 uM after 48 hrs by SRB assay; conditions: NCI-H226, 48 h, read-out: GI; how it was run: as §1
NCI-H23 = experiment: Growth inhibition of human NCI-H23 cells at 10 uM after 48 hrs by SRB assay; conditions: NCI-H23, 48 h, read-out: GI; how it was run: as §1
NCI-H522 = experiment: Growth inhibition of human NCI-H522 cells at 10 uM after 48 hrs by SRB assay; conditions: NCI-H522, 48 h, read-out: GI; how it was run: as §1
SR = experiment: Growth inhibition of human SR cells at 10 uM after 48 hrs by SRB assay; conditions: read-out: GI; how it was run: as §2
UACC-62 = experiment: Growth inhibition of human UACC62 cells at 10 uM after 48 hrs by SRB assay; conditions: UACC-62, 48 h, read-out: GI; how it was run: as §2
SK-OV-3 = experiment: Growth inhibition of human SKOV3 cells at 10 uM after 48 hrs by SRB assay; conditions: SK-OV-3, 48 h, read-out: GI; how it was run: as §2
MCF7 = experiment: Growth inhibition of human MCF7 cells at 10 uM after 48 hrs by SRB assay; conditions: MCF7, 48 h, read-out: GI; how it was run: as §1
SK-MEL-5 = experiment: Growth inhibition of human SK-MEL-5 cells at 10 uM after 48 hrs by SRB assay; conditions: SK-MEL-5, 48 h, read-out: GI; how it was run: as §1
K562 = experiment: Growth inhibition of human K562 cells at 10 uM after 48 hrs by SRB assay; conditions: K562, 48 h, read-out: GI; how it was run: as §1
NCI-H460 = experiment: Growth inhibition of human NCI-H460 cells at 10 uM after 48 hrs by SRB assay; conditions: NCI-H460, 48 h, read-out: GI; how it was run: as §1
SN12C = experiment: Growth inhibition of human SN12C cells at 10 uM after 48 hrs by SRB assay; conditions: read-out: GI; how it was run: as §2
Malme-3M = experiment: Growth inhibition of human MALME-3M cells at 10 uM after 48 hrs by SRB assay; conditions: read-out: GI; how it was run: as §1
TK-10 = experiment: Growth inhibition of human TK10 cells at 10 uM after 48 hrs by SRB assay; conditions: TK-10, 48 h, read-out: GI; how it was run: as §2

SMILES | inhibition of growth at 10 µM (PC-3) [%] | inhibition of growth at 10 µM (BT-549) [%] | inhibition of growth at 10 µM (T47D) [%] | inhibition of growth at 10 µM [1] [%] | inhibition of growth at 10 µM (HCT-116) [%] | inhibition of growth at 10 µM (OVCAR-5) [%] | inhibition of growth at 10 µM (HOP-62) [%] | inhibition of growth at 10 µM (CCRF-CEM) [%] | inhibition of growth at 10 µM (SW-620) [%] | inhibition of growth at 10 µM (A549) [%] | inhibition of growth at 10 µM (OVCAR-4) [%] | inhibition of growth at 10 µM (Hs-578T) [%] | inhibition of growth at 10 µM (SNB-19) [%] | inhibition of growth at 10 µM (RXF 393) [%] | inhibition of growth at 10 µM (KM12) [%] | inhibition of growth at 10 µM (RPMI-8226) [%] | growth inhibition (GI) (MDA-MB-468) | inhibition of growth at 10 µM (SNB-75) [%] | inhibition of growth at 10 µM (HCT-15) [%] | inhibition of growth at 10 µM (OVCAR-3) [%] | further results
O=c1c2cccc3c(Nc4c(F)cccc4F)ccc(c32)c2nc3ccccc3n12 | < 20 | < 20 | 47.3 | 27.3 | < 20 | < 20 | < 20 | 27.5 | < 20 | < 20 | < 20 | < 20 | < 20 | < 20 | 21.1 | 24.6 | Active | 20.1 | 24.5 | < 20 | inhibition of growth at 10 µM (A498): < 20%; inhibition of growth at 10 µM (NCI-H322M): < 20%; inhibition of growth at 10 µM (NCI-H226): 24.9%; inhibition of growth at 10 µM (NCI-H23): < 20%; inhibition of growth at 10 µM (NCI-H522): < 20%; inhibition of growth at 10 µM (SR): 78.5%; inhibition of growth at 10 µM (UACC-62): < 20%; inhibition of growth at 10 µM (SK-OV-3): < 20%; inhibition of growth at 10 µM (MCF7): 79.6%; inhibition of growth at 10 µM (SK-MEL-5): < 20%; inhibition of growth at 10 µM (K562): < 20%; inhibition of growth at 10 µM (NCI-H460): 27.3%; inhibition of growth at 10 µM (SN12C): < 20%; inhibition of growth at 10 µM (Malme-3M): < 20%
O=c1c2cccc3c(Nc4ccccn4)ccc(c32)c2nc3ccccc3n12 | 36 | < 20 | 53.4 | 31.5 | 35 | < 20 | 32.2 | 48.2 | 22.9 | 29.1 | 30.9 | < 20 | < 20 | < 20 | 25.2 | 51 | Active | 21.4 | 40.8 | 30 | inhibition of growth at 10 µM (TK-10): 34.2%; inhibition of growth at 10 µM (A498): < 20%; inhibition of growth at 10 µM (NCI-H322M): 25.5%; inhibition of growth at 10 µM (NCI-H226): 30.4%; inhibition of growth at 10 µM (NCI-H23): 34.5%; inhibition of growth at 10 µM (NCI-H522): 43.4%; inhibition of growth at 10 µM (SR): 29.8%; inhibition of growth at 10 µM (UACC-62): 35.7%; inhibition of growth at 10 µM (SK-OV-3): < 20%; inhibition of growth at 10 µM (MCF7): 71.3%; inhibition of growth at 10 µM (SK-MEL-5): 48.2%; inhibition of growth at 10 µM (K562): 53.5%; inhibition of growth at 10 µM (NCI-H460): 47.3%; inhibition of growth at 10 µM (SN12C): 28.3%; inhibition of growth at 10 µM (Malme-3M): < 20%
O=c1c2cccc3c(NC4CCCCC4)ccc(c32)c2nc3ccccc3n12 | 20.1 | < 20 | 67.5 | 48.3 | < 20 | < 20 | < 20 | 34.6 | < 20 | 33.5 | < 20 | < 20 | < 20 | < 20 | < 20 | 24.4 | Active | < 20 | 25.2 | < 20 | inhibition of growth at 10 µM (TK-10): 22.6%; inhibition of growth at 10 µM (A498): < 20%; inhibition of growth at 10 µM (NCI-H322M): < 20%; inhibition of growth at 10 µM (NCI-H226): 28%; inhibition of growth at 10 µM (NCI-H23): 54%; inhibition of growth at 10 µM (NCI-H522): 38.5%; inhibition of growth at 10 µM (SR): 98.9%; inhibition of growth at 10 µM (UACC-62): < 20%; inhibition of growth at 10 µM (SK-OV-3): < 20%; inhibition of growth at 10 µM (MCF7): 86.5%; inhibition of growth at 10 µM (SK-MEL-5): 33.9%; inhibition of growth at 10 µM (K562): 33.1%; inhibition of growth at 10 µM (NCI-H460): 65.3%; inhibition of growth at 10 µM (SN12C): < 20%; inhibition of growth at 10 µM (Malme-3M): < 20%
CCCCNc1ccc2c3c1cccc3c(=O)n1c3ccccc3nc21 | < 20 | < 20 | 64.3 | 26 | < 20 | < 20 | < 20 | 25 | < 20 | 23.4 | < 20 | < 20 | < 20 | < 20 | 22.3 | < 20 | Active | 26.6 | 23.8 | < 20 | inhibition of growth at 10 µM (TK-10): 29.8%; inhibition of growth at 10 µM (A498): < 20%; inhibition of growth at 10 µM (NCI-H322M): < 20%; inhibition of growth at 10 µM (NCI-H226): 26.3%; inhibition of growth at 10 µM (NCI-H23): 40%; inhibition of growth at 10 µM (NCI-H522): 28.1%; inhibition of growth at 10 µM (SR): 84.4%; inhibition of growth at 10 µM (UACC-62): < 20%; inhibition of growth at 10 µM (SK-OV-3): < 20%; inhibition of growth at 10 µM (MCF7): 89.7%; inhibition of growth at 10 µM (SK-MEL-5): 24.5%; inhibition of growth at 10 µM (K562): 21.2%; inhibition of growth at 10 µM (NCI-H460): 51.6%; inhibition of growth at 10 µM (SN12C): < 20%; inhibition of growth at 10 µM (Malme-3M): < 20%
